Data as given in ChEMBL document CHEMBL4402598, “Design and Synthesis of Bitopic 2-Phenylcyclopropylmethylamine (PCPMA) Derivatives as Selective Dopamine D3 Receptor Ligands” (J Med Chem, 2020).
pIC50, pKi: −log10 of the molar value.

Experiments:
D(1B) dopamine receptor = D(1B) dopamine receptor (Homo sapiens, UniProt P21918); test: Displacement of [3H]-SCH23390 from recombinant human D5 receptor transiently expressed in HEKT cell membranes measured after 90 mins by microbeta scintillation counting method
D(1B) dopamine receptor, sequence (P21918 whole entry): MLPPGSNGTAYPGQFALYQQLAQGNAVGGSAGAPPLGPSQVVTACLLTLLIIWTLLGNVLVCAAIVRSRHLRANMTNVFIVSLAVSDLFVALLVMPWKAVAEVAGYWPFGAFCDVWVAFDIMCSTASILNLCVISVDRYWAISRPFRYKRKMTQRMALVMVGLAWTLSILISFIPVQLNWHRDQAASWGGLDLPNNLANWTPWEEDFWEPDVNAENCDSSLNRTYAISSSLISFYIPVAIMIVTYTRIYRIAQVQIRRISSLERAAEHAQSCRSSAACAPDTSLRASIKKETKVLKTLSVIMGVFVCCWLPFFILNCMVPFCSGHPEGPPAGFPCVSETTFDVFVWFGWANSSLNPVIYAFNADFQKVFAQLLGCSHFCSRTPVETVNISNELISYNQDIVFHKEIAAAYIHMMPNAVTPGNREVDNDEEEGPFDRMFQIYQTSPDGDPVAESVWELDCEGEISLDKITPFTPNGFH

D(2) dopamine receptor = D(2) dopamine receptor (Homo sapiens, UniProt P14416); test: Displacement of [3H]-N-methylspiperone from recombinant human D2 receptor stably expressed in fibroblast cell membranes measured after 90 mins by microbeta scintillation counting method
D(2) dopamine receptor, sequence (P14416 whole entry): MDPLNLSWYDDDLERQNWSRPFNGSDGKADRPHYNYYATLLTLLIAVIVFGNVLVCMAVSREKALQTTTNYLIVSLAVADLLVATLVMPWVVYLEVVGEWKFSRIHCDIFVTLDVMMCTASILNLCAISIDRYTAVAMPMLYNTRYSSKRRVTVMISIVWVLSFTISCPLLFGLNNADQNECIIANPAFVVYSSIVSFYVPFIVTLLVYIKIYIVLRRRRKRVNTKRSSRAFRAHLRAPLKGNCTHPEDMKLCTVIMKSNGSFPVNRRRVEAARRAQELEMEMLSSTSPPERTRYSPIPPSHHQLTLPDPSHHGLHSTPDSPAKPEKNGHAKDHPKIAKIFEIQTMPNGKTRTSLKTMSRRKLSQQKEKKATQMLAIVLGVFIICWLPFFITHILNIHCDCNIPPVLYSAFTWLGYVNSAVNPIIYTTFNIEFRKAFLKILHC

D(1A) dopamine receptor = D(1A) dopamine receptor (Homo sapiens, UniProt P21728); test: Displacement of [3H]-SCH23390 from recombinant human D1 receptor transiently expressed in HEKT cell membranes measured after 90 mins by microbeta scintillation counting method
D(1A) dopamine receptor, sequence (P21728 whole entry): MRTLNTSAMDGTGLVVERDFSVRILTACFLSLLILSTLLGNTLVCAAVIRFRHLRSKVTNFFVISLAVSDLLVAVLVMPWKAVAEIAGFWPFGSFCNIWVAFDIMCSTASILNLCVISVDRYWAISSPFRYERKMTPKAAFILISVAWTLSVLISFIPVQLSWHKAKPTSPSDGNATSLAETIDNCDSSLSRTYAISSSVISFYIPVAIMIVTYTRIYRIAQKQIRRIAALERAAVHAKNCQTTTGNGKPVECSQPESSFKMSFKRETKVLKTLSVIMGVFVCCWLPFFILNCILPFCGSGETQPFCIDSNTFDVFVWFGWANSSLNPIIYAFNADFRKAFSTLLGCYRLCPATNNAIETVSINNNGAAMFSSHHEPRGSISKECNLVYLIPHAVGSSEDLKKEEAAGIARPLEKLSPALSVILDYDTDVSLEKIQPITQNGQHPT

[1] = target: T1, 5-hydroxytryptamine receptor 2C (Homo sapiens, UniProt P28335); test: Displacement of [3H]-Mesulergine from recombinant human 5HT2C receptor expressed in HEKT cell membranes measured after 90 mins by microbeta scintillation counting method
T1 sequence (P28335 whole entry): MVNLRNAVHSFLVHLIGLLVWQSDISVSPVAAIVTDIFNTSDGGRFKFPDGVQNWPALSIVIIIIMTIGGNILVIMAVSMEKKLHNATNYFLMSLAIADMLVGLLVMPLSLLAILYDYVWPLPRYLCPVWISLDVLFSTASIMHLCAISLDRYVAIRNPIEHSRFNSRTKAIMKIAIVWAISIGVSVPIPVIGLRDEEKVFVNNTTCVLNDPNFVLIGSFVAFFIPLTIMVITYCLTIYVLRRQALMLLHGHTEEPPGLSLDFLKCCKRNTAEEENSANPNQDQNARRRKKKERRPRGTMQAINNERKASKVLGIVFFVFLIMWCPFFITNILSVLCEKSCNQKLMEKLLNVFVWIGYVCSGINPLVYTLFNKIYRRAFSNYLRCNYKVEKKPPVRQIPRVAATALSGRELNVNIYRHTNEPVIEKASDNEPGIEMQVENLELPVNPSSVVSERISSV

D(4) dopamine receptor = target: T2, D(4) dopamine receptor (Homo sapiens, UniProt P21917); test: Displacement of [3H]-N-methylspiperone from recombinant human D4 receptor stably expressed in HEK cell membranes measured after 90 mins by microbeta scintillation counting method
T2 sequence (P21917 whole entry): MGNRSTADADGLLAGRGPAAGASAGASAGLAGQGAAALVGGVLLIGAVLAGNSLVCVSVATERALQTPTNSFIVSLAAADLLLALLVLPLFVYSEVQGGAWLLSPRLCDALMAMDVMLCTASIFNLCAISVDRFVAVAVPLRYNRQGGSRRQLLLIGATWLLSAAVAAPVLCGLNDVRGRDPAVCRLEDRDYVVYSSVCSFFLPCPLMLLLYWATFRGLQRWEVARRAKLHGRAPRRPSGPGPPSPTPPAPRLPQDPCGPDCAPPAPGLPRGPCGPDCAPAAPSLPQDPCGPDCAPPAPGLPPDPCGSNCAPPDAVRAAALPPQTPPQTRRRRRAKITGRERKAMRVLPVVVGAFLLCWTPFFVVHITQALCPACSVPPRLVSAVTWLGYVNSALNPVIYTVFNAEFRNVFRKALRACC

D(3) dopamine receptor = D(3) dopamine receptor (Homo sapiens, UniProt P35462); test: Displacement of [3H]-N-methylspiperone from recombinant human D3 receptor (unknown origin) measured after 90 mins by microbeta scintillation counting method
D(3) dopamine receptor, sequence (P35462 whole entry): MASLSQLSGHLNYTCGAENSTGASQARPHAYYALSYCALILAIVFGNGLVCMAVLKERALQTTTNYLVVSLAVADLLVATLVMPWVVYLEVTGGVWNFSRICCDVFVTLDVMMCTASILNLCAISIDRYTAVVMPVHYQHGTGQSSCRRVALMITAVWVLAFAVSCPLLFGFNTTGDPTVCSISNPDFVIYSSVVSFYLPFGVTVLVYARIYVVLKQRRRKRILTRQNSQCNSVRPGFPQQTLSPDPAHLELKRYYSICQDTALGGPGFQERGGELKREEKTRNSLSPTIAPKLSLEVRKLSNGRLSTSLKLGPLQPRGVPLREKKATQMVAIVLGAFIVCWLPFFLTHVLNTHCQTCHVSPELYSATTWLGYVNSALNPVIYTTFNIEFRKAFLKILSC

[2] = Cmax in ICR mouse at 10 mg/kg, po by LC-MS/MS analysis; type: ADME, organism-based; parameters: dose 10 mg/kg, route oral; conditions: in vivo
In short: (§1)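 Male ICR mice (6-8 weeks, ~25 g) dosed with compound dissolved in saline, 5 mg/kg iv or 10 mg/kg po, nine animals per group. Samples stored at -80 °C; drug quantified by LC-MS/MS.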

[3] = target: T1, 5-hydroxytryptamine receptor 2C; test: Antagonist activity at human 5HT2C receptor stably expressed in HEK293 cells co-expressing Gq assessed as inhibition of 5-HT-induced calcium mobilization preincubated for 15 mins followed by 5-HT addition and measured at 1 sec interval for 60 secs by Fluo-4 calcium dye based FLIPR assay; type: functional, cell-based
In short: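 5-HT2C stably transfected HEK293 cells, loaded with Fluo-4 Direct (HBSS, 20 mM HEPES pH 7.4, 2.5 mM probenecid; 50 min 37 °C, 10 min room temperature). Test compound added, then 5-HT (final 1 nM) 15 min later.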

[4] = Ratio of drug level in ICR mouse brain to plasma at 10 mg/kg, po measured after 2 hrs by LC-MS/MS analysis; type: ADME, organism-based; conditions: read-out: BPR
In short: (§2)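 Male ICR mice (6-8 weeks, ~25 g) received compound in saline, 5 mg/kg iv or 10 mg/kg po. Brains collected at 0.5 and 2.0 h, saline-washed, weighed, homogenized in cold 50% methanol (1 g:3 mL). Plasma prepared from orbital blood. Samples held at -80 °C; LC-MS/MS quantitation. Brain/plasma ratio calculated from the two concentrations.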

[5] = AUC (0 to t) in ICR mouse at 10 mg/kg, po by LC-MS/MS analysis; type: ADME, organism-based; conditions: in vivo; in short: as §1
[6] = target: 5-hydroxytryptamine receptor 2A (Homo sapiens, UniProt P28223); test: Agonist activity at 5HT2A receptor (unknown origin) expressed in HEK293 cells co-expressing Gq assessed as induction of calcium mobilization measured at 1 sec interval for 60 secs by Fluo-4 calcium dye based FLIPR assay; type: cell-based; conditions: hek293, 1 min
5-hydroxytryptamine receptor 2A, sequence (P28223 whole entry): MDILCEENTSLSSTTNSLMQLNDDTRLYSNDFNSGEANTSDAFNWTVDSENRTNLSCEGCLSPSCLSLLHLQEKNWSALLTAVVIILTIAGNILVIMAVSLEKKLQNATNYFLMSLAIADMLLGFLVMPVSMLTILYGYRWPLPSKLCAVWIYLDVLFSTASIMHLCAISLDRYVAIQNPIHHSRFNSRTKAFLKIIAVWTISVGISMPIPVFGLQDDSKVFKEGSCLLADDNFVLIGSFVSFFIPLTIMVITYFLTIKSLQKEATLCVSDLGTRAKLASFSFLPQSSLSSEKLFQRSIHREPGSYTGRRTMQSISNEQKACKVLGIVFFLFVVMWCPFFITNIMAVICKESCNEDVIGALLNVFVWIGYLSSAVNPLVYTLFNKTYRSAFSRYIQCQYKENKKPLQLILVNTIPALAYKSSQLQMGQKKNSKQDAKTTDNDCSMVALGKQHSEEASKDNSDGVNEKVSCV

[7] = Clearance in ICR mouse at 5 mg/kg, iv by LC-MS/MS analysis; type: ADME, organism-based; conditions: in vivo; in short: as §1
[8] = Ratio of drug level in ICR mouse brain to plasma at 10 mg/kg, po measured after 0.5 hrs by LC-MS/MS analysis; type: ADME, organism-based; conditions: read-out: BPR; in short: as §2
[9] = Drug level in ICR mouse brain at 10 mg/kg, po measured after 2 hrs by LC-MS/MS analysis; type: ADME, organism-based; in short: as §2
[10] = Tmax in ICR mouse at 10 mg/kg, po by LC-MS/MS analysis; type: ADME, organism-based; conditions: in vivo; in short: as §1
[11] = Oral bioavailability in ICR mouse at 10 mg/kg by LC-MS/MS analysis; type: ADME, organism-based; conditions: in vivo; in short: as §1
[12] = Drug level in ICR mouse brain at 10 mg/kg, po measured after 0.5 hrs by LC-MS/MS analysis; type: ADME, organism-based; in short: as §2
[13] = Drug level in ICR mouse plasma at 10 mg/kg, po measured after 2 hrs by LC-MS/MS analysis; type: ADME, organism-based; in short: as §2
[14] = Drug level in ICR mouse plasma at 5 mg/kg, iv measured after 0.5 hrs by LC-MS/MS analysis; type: ADME, organism-based; in short: as §2
[15] = Half life in ICR mouse at 10 mg/kg, po by LC-MS/MS analysis; type: ADME, organism-based; conditions: in vivo; in short: as §1
[16] = Volume of distribution at steady state in ICR mouse at 5 mg/kg, iv by LC-MS/MS analysis; type: ADME, organism-based; conditions: in vivo, read-out: Vdss; in short: as §1
[17] = AUC (0 to t) in ICR mouse at 5 mg/kg, iv by LC-MS/MS analysis; type: ADME, organism-based; conditions: in vivo; in short: as §1
[18] = Ratio of drug level in ICR mouse brain to plasma at 5 mg/kg, iv measured after 2 hrs by LC-MS/MS analysis; type: ADME, organism-based; conditions: read-out: BPR; in short: as §2
[19] = Drug level in ICR mouse plasma at 10 mg/kg, po measured after 0.5 hrs by LC-MS/MS analysis; type: ADME, organism-based; in short: as §2
[20] = target: 5-hydroxytryptamine receptor 2B (Homo sapiens, UniProt P41595); test: Agonist activity at 5HT2B receptor (unknown origin) expressed in HEK293 cells co-expressing Gq assessed as induction of calcium mobilization measured at 1 sec interval for 60 secs by Fluo-4 calcium dye based FLIPR assay; type: cell-based; conditions: hek293, 1 min
5-hydroxytryptamine receptor 2B, sequence (P41595 whole entry): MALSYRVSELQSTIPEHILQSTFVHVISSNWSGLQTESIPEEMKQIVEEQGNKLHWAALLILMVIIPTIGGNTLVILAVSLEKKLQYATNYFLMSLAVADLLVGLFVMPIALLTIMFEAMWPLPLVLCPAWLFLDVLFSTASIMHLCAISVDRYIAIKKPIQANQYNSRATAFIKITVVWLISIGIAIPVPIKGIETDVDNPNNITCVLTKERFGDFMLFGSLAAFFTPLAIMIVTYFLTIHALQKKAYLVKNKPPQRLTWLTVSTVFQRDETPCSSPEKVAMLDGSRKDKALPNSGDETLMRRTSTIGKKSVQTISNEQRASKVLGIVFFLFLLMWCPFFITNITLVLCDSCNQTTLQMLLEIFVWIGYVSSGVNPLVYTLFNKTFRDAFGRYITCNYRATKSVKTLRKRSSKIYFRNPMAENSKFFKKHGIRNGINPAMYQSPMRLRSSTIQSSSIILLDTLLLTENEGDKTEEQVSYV

[21] = Drug level in ICR mouse brain at 5 mg/kg, iv measured after 0.5 hrs by LC-MS/MS analysis; type: ADME, organism-based; in short: as §2
[22] = Ratio of drug level in ICR mouse brain to plasma at 5 mg/kg, iv measured after 0.5 hrs by LC-MS/MS analysis; type: ADME, organism-based; conditions: read-out: BPR; in short: as §2
[23] = Drug level in ICR mouse plasma at 5 mg/kg, iv measured after 2 hrs by LC-MS/MS analysis; type: ADME, organism-based; in short: as §2
[24] = Half life in ICR mouse at 5 mg/kg, iv by LC-MS/MS analysis; type: ADME, organism-based; conditions: in vivo; in short: as §1
[25] = MRT in ICR mouse at 10 mg/kg, po by LC-MS/MS analysis; type: ADME, organism-based; conditions: in vivo; in short: as §1
[26] = Drug level in ICR mouse brain at 5 mg/kg, iv measured after 2 hrs by LC-MS/MS analysis; type: ADME, organism-based; in short: as §2
[27] = MRT in ICR mouse at 5 mg/kg, iv by LC-MS/MS analysis; type: ADME, organism-based; conditions: in vivo; in short: as §1

pKi (D(1B) dopamine receptor) | pKi (D(2) dopamine receptor) | pKi (D(1A) dopamine receptor) | pKi [1] | pKi (D(4) dopamine receptor) | pKi (D(3) dopamine receptor) | Cmax [2] | pIC50 [3] | Kp at 2 h [4] | AUC(0-t) [5] | Activity [6] | clearance [7] | Kp at 0.5 h [8] | concentration at 2 h [9] | Tmax [10] | bioavailability [11] | concentration at 0.5 h [12] | concentration at 2 h [13] | concentration at 0.5 h [14] | Activity [20] | Structure (SMILES) | also measured
5.92 | < 5.30 | 5.97 | 6.90 | 6.54 | 7.19 | – | – | – | – | – | – | – | – | – | – | – | – | – | – | COc1ccc(F)cc1C1CC1CN(CCCSc1nnc(-c2ccccc2)n1C)CC1CC1 (stereo not drawn) | –
< 5.30 | 5.94 | 5.78 | 6.38 | 7.07 | 7.06 | – | – | – | – | – | – | – | – | – | – | – | – | – | – | CCCN(CCCSc1nnc(-c2ccccc2)n1C)CC1CC1c1cc(F)ccc1OC (stereo not drawn) | –
< 5.30 | – | 5.87 | 6.38 | 6.17 | – | 118 ng/mL | 5.00 | 0.207 | 254 ng·h/mL | Active | 84.8 mL/min/kg | 0.23 | 9.1 ng/mL | 0.5 h | 13% | 26.7 ng/mL | 44.1 ng/mL | 511 ng/mL | Not Active | CCCN(CCCCNC(=O)c1ccc(-c2ccccn2)cc1)C[C@@H]1C[C@H]1c1cccc(Cl)c1Cl.Cl | half-life [15]: 2.12 h; Vd [16]: 4.11 L/kg; AUC(0-t) [17]: 976 ng·h/mL; Kp at 2 h [18]: 1.93; concentration at 0.5 h [19]: 118 ng/mL; concentration at 0.5 h [21]: 980 ng/mL; Kp at 0.5 h [22]: 1.92; concentration at 2 h [23]: 118 ng/mL; half-life [24]: 0.576 h; MRT [25]: 2.77 h; concentration at 2 h [26]: 227 ng/mL; MRT [27]: 0.808 h
< 5.30 | 6.29 | < 5.30 | 6.31 | 6.49 | 6.98 | – | – | – | – | – | – | – | – | – | – | – | – | – | – | COc1ccc(F)cc1C1CC1CN(CCCSc1nnc(-c2ccccc2)n1C)C(C)C (stereo not drawn) | –
< 5.30 | 6.17 | 5.89 | 6.37 | 6.09 | – | 37.3 ng/mL | 4.79 | 1.61 | 81.1 ng·h/mL | Active | 134 mL/min/kg | 0.82 | 23.2 ng/mL | 0.25 h | 6.6% | 23.2 ng/mL | 16.4 ng/mL | 270 ng/mL | Not Active | CCCN(CCCCNC(=O)c1ccc2ccccc2c1)C[C@@H]1C[C@H]1c1cccc(Cl)c1Cl.Cl | half-life [15]: 2.08 h; Vd [16]: 20.8 L/kg; AUC(0-t) [17]: 616 ng·h/mL; Kp at 2 h [18]: 11.1; concentration at 0.5 h [19]: 28.4 ng/mL; concentration at 0.5 h [21]: 3420 ng/mL; Kp at 0.5 h [22]: 12.7; concentration at 2 h [23]: 82.6 ng/mL; half-life [24]: 1.51 h; MRT [25]: 2.59 h; concentration at 2 h [26]: 913 ng/mL; MRT [27]: 2.58 h
< 5.30 | 5.87 | 5.31 | 5.95 | 6.24 | – | 43.2 ng/mL | 4.84 | 0.79 | 49.5 ng·h/mL | Active | 126 mL/min/kg | 0.49 | 6.57 ng/mL | 0.25 h | 3.8% | 8.21 ng/mL | 8.4 ng/mL | 446 ng/mL | Not Active | CCCN(CCCCNC(=O)c1ccc(-c2ccccn2)cc1)C[C@@H]1C[C@H]1c1cc(F)ccc1OC.Cl | half-life [15]: 2.64 h; Vd [16]: 3.13 L/kg; AUC(0-t) [17]: 660 ng·h/mL; Kp at 2 h [18]: 1.53; concentration at 0.5 h [19]: 16.8 ng/mL; concentration at 0.5 h [21]: 530 ng/mL; Kp at 0.5 h [22]: 1.19; concentration at 2 h [23]: 12.7 ng/mL; half-life [24]: 0.437 h; MRT [25]: 3.72 h; concentration at 2 h [26]: 19.4 ng/mL; MRT [27]: 0.415 h
< 5.30 | 5.91 | 5.97 | 7.30 | 6.07 | – | – | 6.07 | – | – | Active | – | – | – | – | – | – | – | – | Not Active | CCCN(CCCCNC(=O)c1ccc(-c2ccccn2)cc1)C[C@H]1C[C@@H]1c1cc(F)ccc1OC.Cl | –
